# MC4R barr agon – MC4R agonists recruiting beta-arrestin, primary screen, cell-based, luminescence, agonist arm of biased-ligand search. Melanocortin receptor 4 (Homo sapiens), P32245. U2OS MC4R beta-arrestin complementation; percent of melanotan II response, DMSO zero. activation, % at 8.9 µM. actives 0.98% (n = 360,000). AID 540308, 2011;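 active = activation above a per-plate cutoff, the mean activation of sample wells on that plate plus 3 SD, cut at about 8% in these data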
# Target sequence (P32245 whole entry, looked up): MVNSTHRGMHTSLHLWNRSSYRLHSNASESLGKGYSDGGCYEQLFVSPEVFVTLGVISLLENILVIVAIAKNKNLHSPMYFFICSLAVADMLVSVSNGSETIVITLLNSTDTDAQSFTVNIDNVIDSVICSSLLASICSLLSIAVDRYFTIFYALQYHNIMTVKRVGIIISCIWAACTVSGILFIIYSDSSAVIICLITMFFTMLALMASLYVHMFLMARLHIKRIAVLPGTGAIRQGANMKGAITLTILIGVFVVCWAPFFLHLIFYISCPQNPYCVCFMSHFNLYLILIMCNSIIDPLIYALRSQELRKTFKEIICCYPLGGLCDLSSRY
# MC4R antag cAMP – MC4R antagonists of cAMP signaling, primary screen, cell-based, TR-FRET, antagonist arm of biased-ligand search | Melanocortin receptor 4 (Homo sapiens), P32245 | MC4R-expressing cells, MTII-stimulated cAMP, LANCE TR-FRET | inhibition, % at 6.5 µM | actives 0.48% (n = 360,000) | AID 540295, 2011;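 active = inhibition above its plate's cutoff, the mean of tested wells on that plate plus 3 SD, cut at about 29% in these data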
#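 material = U2OS cells stably expressing human melanocortin 4 receptor (MC4R) | also added = Melanotan II challenge | dosing = single nominal compound dose of 6.5 µM | detection = TR-FRET with Eu-cAMP and labeled anti-cAMP, 671 nm | replication = singlicate | timing = compound 30 min, challenge 1 h, detection 1 h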
# Exocytosis inh – LAMP-1 surface exposure blockers, TALL-104 cells – cell-based, flow cytometry, MLPCN library, primary screen; TALL-104 LAMP-1 surface exposure; cells stimulated with thapsigargin and PMA; inhibition, % at 10 µM; actives 0.66% (n = 360,000);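 active = inhibition above about 55%, limit read from the data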
# PGE2 EP2 inh – human EP2 receptor antagonists, primary screen, TR-FRET cAMP, C6 glioma cells | C6 glioma cells expressing human EP2; cells stimulated with saturating PGE2 | AID 1422, 2008 | Prostaglandin E2 receptor EP2 subtype (Homo sapiens), P43116 | actives 0.52% (n = 260,000) | inhibition, % at 25 µM;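 active = percent inhibition above 40 after rounding to a whole number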;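 note: rat C6 glioma host cells with rolipram phosphodiesterase inhibitor present; the protocol text gives 20 µM as final concentration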
# Target sequence (P43116 whole entry, looked up): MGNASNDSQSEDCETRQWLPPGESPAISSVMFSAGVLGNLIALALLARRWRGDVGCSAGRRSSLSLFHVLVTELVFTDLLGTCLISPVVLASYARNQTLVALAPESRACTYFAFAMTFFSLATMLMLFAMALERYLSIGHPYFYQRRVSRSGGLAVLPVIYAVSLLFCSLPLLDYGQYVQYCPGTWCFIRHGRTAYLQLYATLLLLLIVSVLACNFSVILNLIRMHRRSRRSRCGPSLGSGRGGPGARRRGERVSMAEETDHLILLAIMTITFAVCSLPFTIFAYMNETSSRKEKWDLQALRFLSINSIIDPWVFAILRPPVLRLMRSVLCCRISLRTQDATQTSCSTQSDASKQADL
# T cell HTS – modulators of CD8 T cell-vesicle binding, primary screen, mouse 2C CD8+ T cells, flow cytometry | response (vesicle binding), % at 7 µM | actives 0.068% (n = 330,000) | 2C CD8+ T cell-vesicle binding; stronger effect = lower value;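 active = response, share of CD8 T cells binding vesicles, and their 90th percentile fluorescence all below set limits, cut at about 80% in these data, passing the limit was not always enough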;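 note: values below 100% mean blocked vesicle binding to the CD8+ T cells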
#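 Material: 2C TCR transgenic mouse naive CD8+ T cells, MACS-purified. Also added: QL9-charged Drosophila Ld/ICAM-1/B7-1 vesicles. Timing: binding 1.5 h at 37 °C. Measured by: high-throughput flow cytometry with anti-B7-1 and anti-CD8 staining. Read-out: percent CD8+ FL2 mean versus row control. Controls: Unloaded micro-vesicles (low), QL9 vesicles with 0.7% DMSO (high).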
# EP2 modulator – EP2 receptor modulators, cAMP readout, primary screen, cell-based, HTRF cAMP, PGE2 stimulation. actives 0.83% (n = 260,000). induction, % at 25 µM. AID 940, 2007. Prostaglandin E2 receptor EP2 subtype (Homo sapiens), P43116. EP2-expressing cells, cAMP HTRF FRET, PGE2 co-stimulation;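 active = compounds whose cAMP rise, as percent of the full-agonist control response, exceeds 60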;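 note: rat C6 glioma line stably carrying human EP2 under a CMV promoter; the protocol text gives 20 µM as final concentration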
# Granule exo CP1 – inhibitors of lytic granule exocytosis, confirmation, TALL-104 cells, flow cytometry, Cherry Pick01 | shares compounds with Exocytosis inh | LAMP-1 externalization; stimulated with PMA plus thapsigargin | inhibition, % at 10 µM | actives 11% (n = 1,500) | AID 651954, 2012; in the data active = inhibition above about 60%
# A number is an active result; i = inactive; nt = no result shown. Most compounds without a hit are left out; they make up all but 2.6% or so of the library.
SMILES,MC4R barr agon,MC4R antag cAMP,Exocytosis inh,PGE2 EP2 inh,T cell HTS,EP2 modulator,Granule exo CP1
O=C(NC(=S)Nc1nc(-c2ccccc2)cs1)c1cccnc1,i,i,i,i,i,i,nt
COc1ccc(N(CC(=O)Nc2ccc(OC)cc2OC)S(=O)(=O)c2ccccc2)cc1,i,i,i,i,i,i,nt
CCc1sc(C(=O)N2CCN(S(C)(=O)=O)CC2)cc1Br,i,i,i,i,i,i,nt
CC1(C)CC(=O)C2=C(C1)Nc1[nH]n(-c3ccccc3)c(=O)c1C2c1ccc2c(c1)OCO2 (stereo not drawn),i,i,i,i,nt,i,nt
O=C1N/C(=N\N=C\c2ccco2)SC1Cc1ccccc1[N+](=O)[O-] (stereo not drawn),i,i,i,i,i,i,nt
CCOc1ccccc1N(CC(=O)Nc1ccccc1F)S(=O)(=O)c1ccccc1,i,i,57,nt,i,nt,i
COc1ccc(NC(=O)COc2ccccc2C(=O)NCC(c2ccccc2)N(C)C)cc1Cl (stereo not drawn),i,i,65.8,nt,i,nt,i
CCn1c(=O)c(C(=O)NCc2ccccc2)c(O)c2ccccc21,i,i,i,nt,i,nt,nt
COc1ccc(OC)c(S(=O)(=O)Nc2ccc(O)c3ccccc23)c1,i,i,84.6,42.1,i,i,i
CC(=O)NC(c1cccs1)c1cc(Cl)c2ccccc2c1O (stereo not drawn),i,i,72.6,nt,i,nt,i
COc1ccccc1CC(=O)c1ccc(OCc2ccccc2)cc1,i,i,81,nt,i,nt,i
Clc1cccc(CN2CCc3c([nH]c4ccccc34)C2)c1,i,i,58.0,nt,i,nt,i
Cn1c(NCC(O)c2ccccc2)nc2c1c(=O)n(Cc1ccc(Cl)c(Cl)c1)c(=O)n2C (stereo not drawn),i,i,92,i,i,nt,i
CCCCCCNCC(=O)N1CCC(Cc2ccccc2)CC1,i,i,70.2,nt,i,nt,i
COC(=O)Cn1c2ccc(OC)cc2c2nc3ccccc3nc21,i,i,i,i,i,i,nt
COc1ccc(S(=O)(=O)NCC2CCCN(C(=O)c3sccc3C)C2)cc1 (stereo not drawn),i,i,i,i,i,i,nt
O=C(NCc1ccccc1)C1(c2ccccc2)CCN(S(=O)(=O)c2ccccc2)CC1,i,i,62.7,i,i,i,i
COc1ccc(OC)c(NC(=O)c2cc(-c3cc(Cl)ccc3O)n[nH]2)c1,i,i,89.6,i,i,i,i
O=C1c2ccccc2C(=O)N1C/C=C/c1ccccc1,i,i,i,i,i,i,nt
CCn1c(SCc2c(Cl)cccc2Cl)nnc1-c1nn(-c2ccccc2)ccc1=O,i,i,i,nt,i,i,nt
CCCCn1c(NS(=O)(=O)c2ccc(C)cc2)c(S(=O)(=O)c2ccccc2)c2nc3ccccc3nc21,i,i,67.9,i,i,i,i
Cc1ccc(-c2cc(C(F)F)nc(NCc3cccnc3)n2)cc1,i,i,i,i,i,i,nt
Cc1ccc(OCc2ccc(-c3ccccc3)cc2)c([N+](=O)[O-])n1,i,i,88.1,nt,i,nt,i
Cc1ccc(-c2cc(C(=O)Nc3ccccn3)c3ccccc3n2)o1,i,i,87.9,i,i,i,i
N#Cc1nc(Cl)c(Cl)c(NN)c1Cl,i,i,i,i,i,i,nt
SMILES,MC4R barr agon,MC4R antag cAMP,Exocytosis inh,PGE2 EP2 inh,T cell HTS,EP2 modulator,Granule exo CP1
O=C(CCS(=O)(=O)c1ccccc1)N(CCCN1CCOCC1)c1nc2ccccc2s1,i,i,58,nt,i,nt,i
COc1ccc(C2CCCN2CC(O)COc2ccccc2C(C)C)cc1 (stereo not drawn),i,i,63.4,nt,i,nt,i
Cc1cc(C)cc(N2C(=O)CC(Sc3ccccc3C(=O)O)C2=O)c1 (stereo not drawn),i,i,83.8,i,i,i,i
CS(=O)(=O)N(Cc1ccc(C(=O)Nc2ccccc2Sc2ccccc2)cc1)c1ccccc1,i,i,85.1,i,i,i,i
Cc1ccc(-n2cc(CNCCCn3ccnc3C)c(-c3ccc(F)cc3)n2)cc1,i,i,56.7,i,i,i,i
CC1CCN(C(=O)Cn2nnc(-c3ccccc3)n2)CC1,i,i,58.2,nt,i,nt,i
COc1cccc(C(=O)Nc2ncc3c(n2)CC(C)CC3=O)c1 (stereo not drawn),i,i,i,i,i,i,nt
CC1CC(C)CN(C(=O)Cn2nnc(-c3ccccc3)n2)C1 (stereo not drawn),i,i,i,nt,i,nt,nt
COc1ccc(OC)c(NC(=O)c2ccccc2N(C)S(=O)(=O)c2ccc(C)cc2)c1,i,i,61.0,nt,i,nt,i
CCCCCc1c(-c2cccc(F)c2)ncn1CCc1ccccc1OC,nt,nt,55.5,nt,nt,nt,67.7
O=C(/C(=C/c1ccncc1)n1ccnc1)c1ccc(Cl)cc1Cl,nt,nt,nt,i,nt,i,nt
COc1ccccc1CCNS(=O)(=O)c1c(C)n(C)c(=O)n(C)c1=O,i,i,i,i,i,i,nt
CCCCCCN1C[C@H](n2cc(-c3ccc(F)cc3)nn2)[C@@H](O)C[C@@H]1c1ccc(C)cc1,i,i,62.0,nt,nt,nt,i
COc1ccccc1CCC(=O)OCC(=O)NCc1ccc(OC)c(OC)c1,i,i,i,nt,i,nt,nt
Nc1nc(CCl)nc(Nc2ccccc2)n1,i,i,i,i,i,i,nt
COc1ccc(NC(=O)CCN2C(=O)c3cccc([N+](=O)[O-])c3C2=O)cc1,i,i,i,nt,i,nt,nt
CCOc1ccc(C(=O)Cc2ccccc2)cc1,i,i,i,nt,nt,nt,nt
CCn1c(/C=C\c2ccccc2C)nc2ccccc2c1=O,i,i,i,i,i,i,nt
Cc1cc(C2(c3cc(C)c(NC(=O)CN4CCOCC4)c(C)c3)CCCCC2)cc(C)c1NC(=O)CN1CCOCC1,nt,nt,nt,i,i,i,nt
O=C(CSc1nc(O)cc(=O)[nH]1)Nc1ccc(Cl)cc1,nt,nt,nt,i,nt,i,nt
CCC(CO)NCC(O)COCc1ccc2c(c1)OCO2 (stereo not drawn),i,i,i,i,i,i,nt
CCOc1ccc(N(CC(=O)Nc2ccccc2OC)S(=O)(=O)c2ccccc2)cc1,i,i,65,nt,i,nt,i
Cc1ccc(C)c(NC(=O)COC(=O)c2cc(=O)c3ccccc3o2)c1,i,i,73.3,nt,nt,nt,i
CCC(C)Nc1nc(-c2cccc(OC)c2O)nc2ccccc12 (stereo not drawn),i,i,75.5,i,i,i,106.6

# Source: PubChem BioAssay (several laboratories)
